Source: ChEMBL document CHEMBL1125037, “Synthesis and antihypertensive activity of 4-(1,2-dihydro-2-oxo-1-pyridyl)-2H-1-benzopyrans and related compounds, new potassium channel activators” (1990)

Tested on: Rattus norvegicus
Assay: Antihypertensive effect after 1 mg/kg (po) administration in conscious spontaneously hypertensive rat (over a time period of 0-210 minutes).
Assay type: functional
Method in brief: (§1)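 Male Okamoto-strain SHR (280-330 g, blood pressure >180 mmHg), conscious and unrestrained, given 1 mg/kg orally as a screening dose. Mean arterial pressure was recorded directly and continuously via an aortic catheter from 1 h before to 3.5 h after dosing. The effect is the mean of the maximum individual changes over 3.5 h; N ≥ 3.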

Row | SMILES | Max fall in blood pressure
1 | CC1(C)Oc2ccc(C#N)cc2C(n2cnccc2=O)[C@@H]1O (some centres undefined) | 19 mmHg
2 | CC1(C)Oc2ccc(C#N)cc2C(n2ncc3ccccc3c2=O)[C@@H]1O (some centres undefined) | 38 mmHg
3 | COC1=C(n2ccccc2=O)c2cc(C#N)ccc2OC1(C)C | 22 mmHg
4 | CC1(C)C=C(N2CCCCS2(=O)=O)c2cc(C#N)ccc2O1 | 25 mmHg
5 | CC1(C)Oc2ccc(C(=N)S)cc2C(N2CCCC2=O)[C@@H]1O (some centres undefined) | 22 mmHg
6 | CC1(C)Oc2ccc(C#N)cc2C(n2ccc3ccccc3c2=O)[C@@H]1O (some centres undefined) | 24 mmHg
7 | CC1(C)C=C(n2ccccc2=O)c2cc(C=O)ccc2O1 | 35 mmHg
8 | CCOC(=O)c1ccc(=O)n(C2c3cc(C#N)ccc3OC(C)(C)[C@H]2O)n1 (some centres undefined) | 24 mmHg
9 | CC1(C)Oc2ccc(-c3ccncc3)cc2[C@@H](n2ccccc2=O)[C@@H]1O | 24 mmHg
10 | CC(=O)Nc1cccn([C@@H]2c3cc(C#N)ccc3OC(C)(C)[C@H]2O)c1=O | 22 mmHg
11 | CC1(C)Oc2ccc(C#N)cc2C(n2ccc(=O)nc2)[C@@H]1O (some centres undefined) | 18 mmHg
12 | CC1(C)Oc2ccc(C#N)cc2C(N2CCCCS2(=O)=O)[C@@H]1O (some centres undefined) | 30 mmHg
13 | CC1(C)C=C(n2ncccc2=O)c2cc(C#N)ccc2O1 | 23 mmHg
14 | N#Cc1ccc2c(c1)C(n1ccccc1=O)=CC1(CCCC1)O2 | 26 mmHg
15 | CC(=O)c1ccc2c(c1)[C@@H](n1ccccc1=O)[C@H](O)C(C)(C)O2 | 38 mmHg
16 | CC1(C)Oc2ccc(C#N)cc2[C@@H](n2cccc(C(=O)O)c2=O)[C@@H]1O | 24 mmHg
17 | CC1(C)C=C(n2ccccc2=O)c2cc(C(=N)S)ccc2O1 | 23 mmHg

Row | SMILES | Max fall in blood pressure
18 | CC1(C)Oc2ccc(/N=C/c3ccc([N+](=O)[O-])cc3)cc2C(N2CCCC2=O)[C@@H]1O (some centres undefined) | 26 mmHg
19 | CC1(C)Oc2ccc(C#N)cc2C(n2cccnc2=O)[C@@H]1O (some centres undefined) | 20 mmHg
20 | CC1(C)C=C(n2ccc(=O)[nH]c2=O)c2cc(C#N)ccc2O1 | 23 mmHg
21 | CC1(C)C=C(n2ccc(=O)cc2)c2cc(C#N)ccc2O1 | 48 mmHg
22 | CC1(C)C=C(n2cc([N+](=O)[O-])ccc2=O)c2cc(C#N)ccc2O1 | 27 mmHg
23 | CC1(C)Oc2ccc(C#N)cc2[C@@H](n2cc(N)ccc2=O)[C@@H]1O | 34 mmHg
24 | CC1(C)Oc2ccc(C#N)cc2[C@@H](n2cc(Cl)ccc2=O)[C@@H]1O | 37 mmHg
25 | CC1(C)Oc2ccc(/C=C/C#N)cc2[C@@H](n2ccccc2=O)[C@@H]1O | 25 mmHg
26 | CC1(C)Oc2ccc(C#N)cc2C(n2ccccc2=O)C1=O (centres undefined) | 20 mmHg
27 | CC(=O)OC1=C(n2ccccc2=O)c2cc(C#N)ccc2OC1(C)C | 21 mmHg
28 | CC1(C)Oc2ccc(-c3ccncc3)cc2C(N2CCCC2=O)[C@@H]1O (some centres undefined) | 20 mmHg
29 | CC1(C)C=C(n2cc(Cl)ccc2=O)c2cc(C#N)ccc2O1 | 23 mmHg
30 | COC(=O)c1ccc2c(c1)[C@@H](n1ccccc1=O)[C@H](O)C(C)(C)O2 | 49 mmHg
31 | CC1(C)Oc2ccc(C#N)cc2[C@H](n2ccccc2=O)[C@@H]1O | 26 mmHg
32 | CC1(C)Oc2ccc(C#N)cc2[C@@H](n2cc([N+](=O)[O-])ccc2=O)[C@@H]1O | 23 mmHg
33 | O=c1ccccn1C1=CC2(CCCCC2)Oc2ccc([N+](=O)[O-])cc21 | 22 mmHg
34 | CC1(C)Oc2ccc(C#N)cc2C(n2ccc(=O)cc2)[C@@H]1O (some centres undefined) | 21 mmHg

Tested on: Rattus norvegicus
Assay: Antihypertensive effect after 1 mg/kg (po) administration in conscious spontaneously hypertensive rat (over a time period of 0-210 min).
Assay type: functional, organism-based
Parameters: dose 1 mg/kg
Method in brief: as §1

Row | SMILES | Max fall in blood pressure
35 | O=c1ccccn1C1=CC2(CCCC2)Oc2ccc([N+](=O)[O-])cc21 | Not significant
36 | CC1(C)Oc2ccc([N+](=O)[O-])cc2[C@@H](N2CCCC2=N)[C@@H]1O | Not significant
37 | Cc1csc(-c2ccc3c(c2)C(N2CCCC2=O)[C@H](O)C(C)(C)O3)n1 (some centres undefined) | Not significant
38 | CC1(C)CC(n2ccc(=O)cc2)c2cc(C#N)ccc2O1 (centres undefined) | Not significant
39 | CC1(C)Oc2ccc(C#N)cc2[C@@H](n2cc(C(=O)O)ccc2=O)[C@@H]1O | Not significant
40 | CC1(C)Oc2ccc(C(=N)S)cc2[C@@H](n2ccccc2=O)[C@@H]1O | Not significant
41 | CN(C)c1cccn([C@@H]2c3cc(C#N)ccc3OC(C)(C)[C@H]2O)c1=O | Not significant
42 | COC(=O)c1ccc2c(c1)C(n1ccccc1=O)C(=O)C(C)(C)O2 (centres undefined) | Not significant
43 | COc1cccn([C@@H]2c3cc(C#N)ccc3OC(C)(C)[C@H]2O)c1=O | Not significant
44 | CC1(C)Oc2ccc(NC(=N)S)cc2C(N2CCCC2=O)[C@@H]1O (some centres undefined) | Not significant
45 | CC1(C)C=C(n2cc(Cl)c(=O)c(Cl)c2)c2cc(C#N)ccc2O1 | Not significant
46 | Cc1csc(Nc2ccc3c(c2)C(N2CCCC2=O)[C@H](O)C(C)(C)O3)n1 (some centres undefined) | Not significant
47 | CC1(C)Oc2ccc(Br)cc2[C@@H](n2ccccc2=O)[C@@H]1O | Not significant
48 | CC1(C)Oc2ccc(C#N)cc2[C@@H](N2CCCCC2=N)[C@@H]1O | Not significant
49 | N#Cc1ccc2c(c1)[C@@H](n1ccccc1=O)[C@H](O)C1(CCCC1)O2 | Not significant
50 | CC1(C)Oc2ccc(C#N)cc2C(n2cc(Cl)c(=O)c(Cl)c2)[C@@H]1O (some centres undefined) | Not significant
51 | O=c1ccccn1[C@@H]1c2cc([N+](=O)[O-])ccc2OC2(CCCC2)[C@H]1O | Not significant
52 | CC1(C)Oc2ccc(C#N)cc2C(n2ccc(=O)[nH]c2=O)[C@@H]1O (some centres undefined) | Not significant
53 | CC(=O)Nc1ccc(=O)n([C@@H]2c3cc(C#N)ccc3OC(C)(C)[C@H]2O)c1 | Not significant
54 | CC1(C)Oc2ccc(C#N)cc2[C@@H](n2cccc(N)c2=O)[C@@H]1O | Not significant
55 | CC1(C)Oc2ccc(-c3nn[nH]n3)cc2C(N2CCCC2=O)[C@@H]1O (some centres undefined) | Not significant
56 | CC1(C)Oc2ccc(C(N)=O)cc2[C@]2(n3ccccc3=O)O[C@H]12 | Not significant
57 | CC1(C)Oc2ccc(-c3nc4ccccc4[nH]3)cc2C(N2CCCC2=O)[C@@H]1O (some centres undefined) | Not significant
58 | CC1(C)C=C(n2cc(Br)cc(Br)c2=O)c2cc(C#N)ccc2O1 | Not significant
59 | CC1(C)Oc2ccc(C=O)cc2[C@@H](n2ccccc2=O)[C@@H]1O | Not significant

Row | SMILES | Max fall in blood pressure
60 | CC1(C)Oc2ccc(-c3nc4cc[nH]cc-4n3)cc2C(N2CCCC2=O)[C@@H]1O (some centres undefined) | Not significant
61 | CC1(C)C=C(n2ccccc2=O)c2cc(-c3ccncc3)ccc2O1 | Not significant
62 | CC1(C)Oc2ccc(C3=NCCN3)cc2C(N2CCCC2=O)[C@@H]1O (some centres undefined) | Not significant
63 | CC1(C)Oc2ccc(-c3nc4ccc[nH]c-4n3)cc2C(N2CCCC2=O)[C@@H]1O (some centres undefined) | Not significant
64 | Cc1coc(-c2ccc3c(c2)C(N2CCCC2=O)[C@H](O)C(C)(C)O3)n1 (some centres undefined) | Not significant
65 | CC1(C)C=C(n2cc(Cl)cc(Cl)c2=O)c2cc(C#N)ccc2O1 | Not significant
66 | N#Cc1ccc2c(c1)C(n1ccccc1=O)=CC1(CCCCC1)O2 | Not significant
67 | CC1(C)C=C(n2ccc(OCc3ccccc3)cc2=O)c2cc(C#N)ccc2O1 | Not significant
68 | CC1(C)Oc2ccc(C#N)cc2[C@@H](n2cc(Br)cc(Br)c2=O)[C@@H]1O | Not significant
69 | CC(=O)Oc1cccn([C@@H]2c3cc(C#N)ccc3OC(C)(C)[C@H]2O)c1=O | Not significant
70 | CC1(C)Oc2ccc(/N=C/c3ccc(Cl)cc3Cl)cc2C(N2CCCC2=O)[C@@H]1O (some centres undefined) | Not significant
71 | CC1(C)Oc2ccc(/N=C/c3ccc(C#N)cc3)cc2C(N2CCCC2=O)[C@@H]1O (some centres undefined) | Not significant
72 | O=c1ccccn1[C@@H]1c2cc([N+](=O)[O-])ccc2OC2(CCCCC2)[C@H]1O | Not significant
73 | CC(=O)Nc1ccc(=O)n(C2=CC(C)(C)Oc3ccc(C#N)cc32)c1 | Not significant
74 | N#Cc1ccc2c(c1)[C@@H](n1ccccc1=O)[C@H](O)C1(CCCCC1)O2 | Not significant
75 | CC1(C)Oc2ccc(C#N)cc2[C@@H](N2CCC/C2=N\C(=O)c2ccncc2)[C@@H]1O | Not significant
76 | CC1(C)Oc2ccc(/C=C/c3ccc(C#N)cc3)cc2[C@@H](n2ccccc2=O)[C@@H]1O | Not significant
77 | CC1(C)Oc2ccc(C#N)cc2[C@@H](n2cc(Cl)cc(Cl)c2=O)[C@@H]1O | Not significant
78 | CC1(C)C=C(n2ccc3ccccc3c2=O)c2cc(C#N)ccc2O1 | Not significant
79 | CC1(C)Oc2ccc(C#N)cc2[C@@H](n2cccc([N+](=O)[O-])c2=O)[C@@H]1O | Not significant
80 | CC1(C)Oc2ccc(C#N)cc2C(N2CCC(=O)CC2)[C@@H]1O (some centres undefined) | Not significant
81 | CCOC(=O)c1ccc2c(c1)[C@@H](n1ccccc1=O)[C@H](O)C(C)(C)O2 | Not significant
82 | CC1(C)C=C(n2ccccc2=O)c2cc(C(N)=O)ccc2O1 | Not significant
83 | CC1(C)Oc2ccc(C#N)cc2[C@@H](n2ccc(OCc3ccccc3)cc2=O)[C@@H]1O | Not significant
84 | CCOc1ccn([C@@H]2c3cc(C#N)ccc3OC(C)(C)[C@H]2O)c(=O)c1 | Not significant
